Source: ChEMBL document CHEMBL1146529, “Isolations of N-methyl-D-aspartic acid-type glutamate receptor ligands from Micronesian sponges” (J Nat Prod, 2003)
Active and inactive are the calls of the source. No cut-off for these calls is given here.

Tests used:
Mus musculus [1] = assay: Agonist activity at NMDA receptor assessed as induction of convulsive behavior in intracerebroventricular dosed ddY mouse; type: functional
Outline: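 Male ddY mice (15-20 g, 4-6 weeks old) received intracerebroventricular injections. More than three animals were used per dose. ED50 (pmol/mouse) was derived from dose-response curves.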

Glutamate NMDA receptor = assay: Displacement of [3H]CGP39653 from NMDA receptor in Sprague-Dawley rat brain membrane; type: cell membranes
Outline: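 Synaptic membranes were prepared from Sprague-Dawley rats (200-220 g). The assay used 2 nM [3H]CGP39653 to label the NMDA site, incubated at 4 °C for 1 h in 5 mM Tris-HCl (pH 7.7). Inhibition of labelled-ligand binding gave the IC50.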

[2] = system: AMPA-type glutamate receptor (Rattus norvegicus); assay: Displacement of [3H]AMPA from AMPA receptor in Sprague-Dawley rat brain membrane
[3] = system: Kainate-type glutamate receptor (Rattus norvegicus); assay: Displacement of [3H]kanic acid from kainate receptor in Sprague-Dawley rat brain membrane
Mus musculus [4] = assay: Agonist activity at NMDA receptor assessed as induction of violent convulsive behavior in intracerebroventricular dosed ddY mouse at 145 pmol; type: functional, organism-based
Mus musculus [5] = assay: Induction of convulsive behavior in icv dosed ddY mouse assessed as hyperactivie and stereotypical behaviors at 33 pmol; type: functional, organism-based

| IC50 (Glutamate NMDA receptor) [nM] | Activity [2] | Activity [3] | SMILES | Activity (Mus musculus [1]) | ED50 (Mus musculus [1]) [pmol] | Activity (Mus musculus [4]) | Activity (Mus musculus [5]) |
| --- | --- | --- | --- | --- | --- | --- | --- |
| 214 | inactive | inactive | O=C(O)[C@@H]1C[C@@H](OS(=O)(=O)O)CCN1 | Dose-dependent effect | 20 |  |  |
| 83 | inactive | inactive | O=C(O)[C@@H]1C[C@@H](OS(=O)(=O)O)[C@H](O)CN1 [CRIBRONIC ACID] | Dose-dependent effect | 29 | Active | Active |
